Converted amounts (≈) assume the structure as drawn.
Columns and labels:
HepG2 = experiment: Cytotoxicity against human HepG2 cells assessed as reduction in cell viability measured after 48 hrs by MTT assay; assay type: cell-based; conditions: HepG2, 48 h
How it was run: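 Threefold serial dilutions gave final concentrations of 64 to 0.26 μg/mL. After 48 h at 37 °C, monolayers were washed with warm HBSS and given fresh medium plus MTT for 4 h. Absorbance was read at 492 nm. IC₅₀ is the concentration giving 50% growth inhibition versus the untreated control.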

[1] = system: Mycobacterium tuberculosis; experiment: Antimycobacterial activity against Mycobacterium tuberculosis H37Rv infected in mouse J774.1 cells assessed as reduction in bacterial colony forming units at 10 ug/ml incubated for 3 days (reference value: 5.52 +/- 0.18 log10CFU); assay type: functional; conditions: dose 10 µg/ml; time 3 day
How it was run: (§1)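 Mouse J774A.1 macrophages infected with M. tuberculosis H37Rv, treated 3 days at final 10 or 5 μg/mL; rifampicin control at 5 μg/mL. Intracellular log10 CFU counted; Δlog10 CFU = untreated minus treated. Triplicate, at least three separate experiments.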

[2] = system: Mycobacterium tuberculosis; experiment: Antimycobacterial activity against Mycobacterium tuberculosis H37Rv infected in mouse J774.1 cells assessed as change in bacterial colony forming units at 5 ug/ml incubated for 3 days; assay type: functional; conditions: dose 5 µg/ml; time 3 day; how it was run: as §1
[3] = system: Mycobacterium tuberculosis; experiment: Antimycobacterial activity against Mycobacterium tuberculosis H37Rv infected in mouse J774.1 cells assessed as reduction in bacterial colony forming units at 5 ug/ml incubated for 3 days (reference value: 5.52 +/- 0.18 log10CFU); assay type: functional; conditions: dose 5 µg/ml; time 3 day; how it was run: as §1
[4] = system: Mycobacterium tuberculosis; experiment: Antitubercular activity against Mycobacterium tuberculosis H37Rv assessed as bacterial growth inhibition incubated for 7 days by microplate Alamar blue assay; assay type: functional; conditions: 168 h, time 7 day
How it was run: (§2)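 MABA: H37Rv or clinical isolates grown to late log phase in 7H9 with 0.2% glycerol, 0.05% Tween 80, 10% ADC; washed, filtered 8 μm, frozen. 2 × 10⁵ CFU per well with twofold compound dilutions, 37 °C; day 7 Tween 80 plus Alamar blue, 16–24 h more, fluorescence ex 530/em 590. MIC = lowest concentration giving ≥90% fluorescence reduction versus bacterium-only controls; RFP, INH, TCA1 controls.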

[5] = system: Mycobacterium tuberculosis; experiment: Antimycobacterial activity against Mycobacterium tuberculosis H37Rv infected in mouse J774.1 cells assessed as change in bacterial colony forming units at 10 ug/ml incubated for 3 days; assay type: functional; conditions: dose 10 µg/ml; time 3 day; how it was run: as §1
[6] = Selectivity index, ratio of IC50 for African green monkey Vero cells to MIC for antitubercular activity against Mycobacterium tuberculosis H37Rv; assay type: toxicity; conditions: read-out: Selectivity Index
[7] = Stability in mouse hepatocytes assessed as parent compound remaining at 1 uM measured after 30 mins by LC-MS/MS analysis; assay type: ADME, cell-based, Hepatocyte; conditions: 0.5 h
How it was run: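 Hepatocytes from male mice; metabolic stability measured as the amount of parent compound remaining. Concentrations after 30 min incubation were normalized to those at time zero.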

[8] = target: T1, Decaprenylphosphoryl-beta-D-ribose oxidase (Mycobacterium tuberculosis (strain ATCC 25618 / H37Rv)) (UniProt P9WJF1); experiment: Non-covalent inhibition of DprE1 in Mycobacterium tuberculosis H37Rv measured after 7 days by microplate Alamar blue assay; conditions: time 7.0 day; how it was run: as §2
T1 sequence (whole entry): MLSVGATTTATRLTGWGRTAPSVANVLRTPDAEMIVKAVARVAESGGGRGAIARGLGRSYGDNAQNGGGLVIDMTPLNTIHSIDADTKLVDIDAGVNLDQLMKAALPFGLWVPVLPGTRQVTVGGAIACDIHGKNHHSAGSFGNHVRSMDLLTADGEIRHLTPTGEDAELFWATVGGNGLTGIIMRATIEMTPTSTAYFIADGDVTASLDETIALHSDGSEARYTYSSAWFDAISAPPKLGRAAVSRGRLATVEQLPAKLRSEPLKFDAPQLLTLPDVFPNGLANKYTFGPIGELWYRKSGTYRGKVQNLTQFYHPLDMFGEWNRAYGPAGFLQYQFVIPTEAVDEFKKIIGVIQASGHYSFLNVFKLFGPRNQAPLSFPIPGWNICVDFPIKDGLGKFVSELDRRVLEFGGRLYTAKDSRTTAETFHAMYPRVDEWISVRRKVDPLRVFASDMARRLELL

SMILES	Activity [1]	Activity [2]	Activity [3]	MIC [4]	Activity [5]	selectivity ratio [6]	other results
COC(=O)NC(=O)c1ccsc1NC(=O)c1ccc(C(=O)N2CCCCC2)c(F)c1	4.59 log10CFU	0.77 deltalog10CFU	4.75 log10CFU	1.94 µg/mL (≈ 4.48 µM)	0.93 deltalog10CFU		IC50 (HepG2): > 64 µg/mL
CCOC(=O)NC(=O)c1ccsc1NC(=O)c1ccc(C(=O)NC2CCC(C)(C)CC2)cc1				0.04 µg/mL (≈ 0.0848 µM)			
NC(=O)c1ccsc1NC(=O)c1ccc(C(=O)N2CCCCC2)cc1				0.2 µg/mL (≈ 0.56 µM)			
CCOC(=O)NC(=O)c1ccsc1NC(=O)c1nc2ccccc2s1	4.36 log10CFU	0.11 deltalog10CFU	4.91 log10CFU		1.16 deltalog10CFU	66	Stability [7]: 79.8%
CCOC(=O)NC(=O)c1ccsc1NC(=O)c1cc(C(=O)N2CCCCC2)c[nH]1				137 µg/mL (≈ 327 µM)			
COC(=O)C1CCN(C(=O)c2ccsc2NC(=O)c2ccc(C(=O)N3CCCCC3)cc2)CC1				> 32 µg/mL			
CCNC(=O)NC(=O)c1ccsc1NC(=O)c1ccc(C(=O)N2CCCCC2)cc1				0.47 µg/mL (≈ 1.1 µM)			
CCOC(=O)NC(=O)c1ccsc1NC(=O)c1ccc(C(=O)N2CCCCC2)s1						> 457	IC50 (HepG2): > 64 µg/mL
CCOC(=O)NC(=O)c1ccsc1NC(=O)c1ccc(C(=O)N2CCCCC2)cc1	4.45 log10CFU	0.98 deltalog10CFU	4.54 log10CFU		1.07 deltalog10CFU		IC50 (HepG2): > 64 µg/mL; MIC [8]: 0.055 µg/mL (≈ 0.128 µM)
Cc1cccc(NC(=O)c2ccsc2NC(=O)c2ccc(C(=O)N3CCCCC3)cc2)n1				15.5 µg/mL (≈ 34.6 µM)			
Cc1cnc(NC(=O)c2ccsc2NC(=O)c2ccc(C(=O)N3CCCCC3)cc2)s1				0.19 µg/mL (≈ 0.418 µM)			
CCOC(=O)NC(=O)c1ccsc1NC(=O)c1ccc(C(=O)N2CCCCC2)c(F)c1	4.18 log10CFU	1.11 deltalog10CFU	4.41 log10CFU		1.34 deltalog10CFU	> 4000	IC50 (HepG2): > 64 µg/mL
COC(=O)NC(=O)c1ccsc1NC(=O)c1ccc(C(=O)N2CCCCC2)cc1	4.77 log10CFU	0.46 deltalog10CFU	5.06 log10CFU	> 32 µg/mL	0.75 deltalog10CFU		IC50 (HepG2): > 64 µg/mL; MIC [8]: 0.12 µg/mL (≈ 0.289 µM)
Cc1ccnc(NC(=O)c2ccsc2NC(=O)c2ccc(C(=O)N3CCCCC3)c(F)c2)n1				> 32 µg/mL			
CCOC(=O)NC(=O)c1ccsc1NC(=O)c1coc(C(=O)N2CCCCC2)c1				37 µg/mL (≈ 88.2 µM)			
Cc1ccnc(NC(=O)c2ccsc2NC(=O)c2ccc(C(=O)N3CCCCC3)cc2)n1				0.03 µg/mL (≈ 0.0667 µM)		> 27	
CCCNC(=O)c1ccc(C(=O)Nc2sccc2C(=O)NC(=O)OCC)cc1						> 320	
O=C(Nc1sccc1C(=O)Nc1nccc(C(F)(F)F)n1)c1ccc(C(=O)N2CCCCC2)cc1	4.54 log10CFU	0.93 deltalog10CFU	4.59 log10CFU	> 32 µg/mL	0.98 deltalog10CFU	> 320	
